Molecules are shown by their SMILES.

Test [1] concerns the target Delta-type opioid receptor (Homo sapiens, UniProt P41143). The experiment in a line: Agonist activity at delta-type opioid receptor. Format: functional.
Test [2] has as its target Mu-type opioid receptor (Homo sapiens, UniProt P35372). The experiment in a line: Agonist activity at Mu-type opioid receptor. The test is classed as functional.
The species entered for test [3] is Rattus norvegicus. The test is described as follows: Selectivity ratio of Ki of rat brain delta-type opioid receptor to Ki of rat brain Mu-type opioid receptor.
Test [4] has as its target Delta-type opioid receptor (Rattus norvegicus, UniProt P33533). The experiment in a line: Displacement of [3H]Ile-deltorphin-2 from rat brain delta-type opioid receptor by liquid scintillation counting. The procedure, abridged:
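Wistar male rat (250–300 g) brain membranes, 0.2–0.4 mg protein/tube, 2 nM [3H]Ile5,6-deltorphin-2 plus 0.25 mg BSA/tube, competitor 10^-11–10^-5 M, 50 mM Tris-HCl pH 7.4, 45 min at 35 °C. GF/B filtration, ice-cold Tris washes, scintillation counting. Nonspecific binding with 10 μM naloxone; duplicates, one/two-site competition fit for Ki.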

For test [5], the target named is Mu-type opioid receptor (Rattus norvegicus) (UniProt P33535). The test is described as follows: Agonist activity at rat brain Mu-type opioid receptor assessed as [35S]GTPgammaS binding by liquid scintillation counting relative to control. The test is classed as functional. The procedure, abridged: (§1)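 Rat brain membranes (15 μg protein/tube) with 0.05 nM [35S]GTPγS and opioids 10^-10–10^-5 M, plus 30 μM GDP, 100 mM NaCl, 3 mM MgCl2, 1 mM EGTA in 50 mM Tris-HCl pH 7.4, 60 min at 30 °C. Started by protein, stopped with ice-cold buffer and GF/B filtration, scintillation counted. Nonspecific binding with 10 μM unlabeled GTPγS; stimulation as % of specific binding over basal (no opioid).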
Chain of Mu-type opioid receptor (Rattus norvegicus) (P33535 whole entry): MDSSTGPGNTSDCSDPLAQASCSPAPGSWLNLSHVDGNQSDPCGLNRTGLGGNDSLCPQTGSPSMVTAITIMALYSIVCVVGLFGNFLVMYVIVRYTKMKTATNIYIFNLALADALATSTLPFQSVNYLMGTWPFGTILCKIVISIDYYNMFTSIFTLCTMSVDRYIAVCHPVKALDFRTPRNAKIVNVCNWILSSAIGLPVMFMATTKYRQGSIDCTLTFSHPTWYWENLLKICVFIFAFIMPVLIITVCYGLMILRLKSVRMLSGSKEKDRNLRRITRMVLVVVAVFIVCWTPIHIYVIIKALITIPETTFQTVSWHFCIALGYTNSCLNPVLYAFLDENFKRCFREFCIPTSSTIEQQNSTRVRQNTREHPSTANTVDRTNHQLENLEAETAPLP

For test [6], the target named is T1, Mu-type opioid receptor (Rattus norvegicus, UniProt P33535). The test is described as follows: Agonist activity at rat brain mu-opioid receptor assessed as [35S]GTPgammaS binding by liquid scintillation counting. The test is classed as functional. The procedure, abridged: as §1
T1 sequence (P33535 whole entry): as above
Test [7] concerns the target T1, Mu-type opioid receptor. The test is described as follows: Displacement of [3H]DAMGO from rat brain Mu-type opioid receptor by liquid scintillation counting. In short, it runs like this:
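Wistar male rat (250–300 g) brain membrane homogenate, 0.2–0.4 mg protein/tube, with 0.5 nM [3H]DAMGO and competitor 10^-11–10^-5 M in 50 mM Tris-HCl pH 7.4, 1 h at 25 °C. Stopped by GF/C filtration, ice-cold Tris washes, scintillation counted. Nonspecific binding with 10 μM naloxone; duplicate runs, one/two-site competition fit for Ki.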

The target of test [8] is Mu-type opioid receptor (Cavia porcellus, UniProt P97266). The experiment in a line: Agonist activity at guinea pig ileum Mu-type opioid receptor. The test is classed as functional, tissue-based.
Chain of Mu-type opioid receptor (Cavia porcellus, UniProt P97266) (P97266 whole entry): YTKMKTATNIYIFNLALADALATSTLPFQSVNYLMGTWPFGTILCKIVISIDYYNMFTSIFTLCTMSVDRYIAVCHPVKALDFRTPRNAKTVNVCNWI

Chain of Delta-type opioid receptor (Rattus norvegicus, UniProt P33533) (P33533 whole entry): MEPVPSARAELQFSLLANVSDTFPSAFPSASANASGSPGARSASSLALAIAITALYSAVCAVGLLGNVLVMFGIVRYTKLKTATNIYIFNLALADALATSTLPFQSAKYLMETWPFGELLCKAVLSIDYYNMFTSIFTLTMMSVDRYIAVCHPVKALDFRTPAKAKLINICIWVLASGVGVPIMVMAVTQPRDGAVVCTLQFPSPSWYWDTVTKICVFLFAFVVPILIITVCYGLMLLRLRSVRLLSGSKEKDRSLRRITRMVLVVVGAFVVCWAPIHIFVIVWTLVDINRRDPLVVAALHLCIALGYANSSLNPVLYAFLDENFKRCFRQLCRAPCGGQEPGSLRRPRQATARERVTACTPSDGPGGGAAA
Chain of Mu-type opioid receptor (Homo sapiens, UniProt P35372) (P35372 whole entry): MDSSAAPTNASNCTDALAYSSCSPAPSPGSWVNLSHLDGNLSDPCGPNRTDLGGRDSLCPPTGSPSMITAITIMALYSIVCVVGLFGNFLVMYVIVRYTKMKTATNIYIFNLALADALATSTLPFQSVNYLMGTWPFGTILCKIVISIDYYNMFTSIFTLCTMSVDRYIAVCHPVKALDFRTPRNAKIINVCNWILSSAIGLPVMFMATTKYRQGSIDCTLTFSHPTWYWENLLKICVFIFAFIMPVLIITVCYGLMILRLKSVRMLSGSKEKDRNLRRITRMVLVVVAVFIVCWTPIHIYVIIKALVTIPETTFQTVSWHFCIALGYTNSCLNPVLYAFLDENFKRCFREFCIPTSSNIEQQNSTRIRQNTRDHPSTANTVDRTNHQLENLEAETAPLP
Chain of Delta-type opioid receptor (Homo sapiens, UniProt P41143) (P41143 whole entry): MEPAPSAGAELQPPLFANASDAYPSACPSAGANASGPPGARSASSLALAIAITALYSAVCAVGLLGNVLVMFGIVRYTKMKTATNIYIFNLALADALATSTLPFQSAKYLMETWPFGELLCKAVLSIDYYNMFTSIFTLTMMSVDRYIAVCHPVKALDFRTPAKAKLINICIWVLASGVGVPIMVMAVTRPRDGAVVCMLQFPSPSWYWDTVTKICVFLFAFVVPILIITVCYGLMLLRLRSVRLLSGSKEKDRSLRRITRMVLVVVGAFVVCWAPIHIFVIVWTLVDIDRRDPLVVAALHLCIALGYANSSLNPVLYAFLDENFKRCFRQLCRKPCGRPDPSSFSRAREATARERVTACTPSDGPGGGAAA

Take `C[C@@H](NC(=O)[C@@H](N)Cc1ccc(O)cc1)C(=O)NC1Cc2ccccc2CN(CC(=O)N[C@@H](Cc2ccc(O)cc2)C(=O)N2CCC[C@H]2C(=O)N[C@@H](CO)C(N)=O)C1=O` (some centres undefined): the IC50 in test [1] was found to be 17.4 nM; in test [2], 11 nM.

For `Cc1cc(O)cc(C)c1C[C@H](N)C(=O)N[C@H](C)C(=O)N[C@@]1(C)Cc2ccccc2CN(CC(N)=O)C1=O`, the Ratio Ki in test [3] was determined as 187. The Ki in test [4] came to 859 nM; in test [7], 4.6 nM. Also, in test [5], the Emax turned out to be 159%. In addition, the EC50 in test [6] turned out to be 941 nM.

In the case of `Cc1cc(O)cc(C)c1C[C@H](N)C(=O)N[C@H](C)C(=O)N[C@@H]1Cc2ccccc2CN(CC(N)=O)C1=O`, the Ratio Ki in test [3] turned out to be 1020. Also, the figures for the Ki in test [4] and in test [7] were 337 nM and 0.33 nM, respectively. Moreover, the Emax in test [5] was found to be 178%. Besides, the EC50 in test [6] was found to be 64.2 nM.

As to `Cc1cc(O)cc(C)c1C[C@H](N)C(=O)N[C@H](C)C(=O)N[C@@H]1C(=O)N(CC(N)=O)Cc2ccccc2[C@H]1C`, the Ratio Ki in test [3] worked out at 51. In addition, the Ki in test [4] was found to be 720 nM; in test [7], 14 nM. Moreover, the Emax in test [5] was 130%. In addition, the EC50 in test [6] is 685 nM.

For `Cc1cc(O)cc(C)c1C[C@H](N)C(=O)N[C@H](C)C(=O)N[C@]1(C)Cc2ccccc2CN(CC(N)=O)C1=O`, in test [3], the Ratio Ki was found to be 210. Besides, the results for the Ki in test [4] and in test [7] were 63 nM and 0.3 nM, respectively. Also, in test [5], the Emax stood at 154%. In test [6], the EC50 came to 288 nM.

For the compound `Cc1cc(O)cc(C)c1C[C@H](N)C(=O)N[C@H](C)C(=O)N[C@H]1C(=O)N(CC(N)=O)Cc2ccccc2[C@H]1C`, in test [3], the Ratio Ki turned out to be 1220. Further, the Ki in test [4] is 490 nM; in test [7], 0.4 nM. Further, the Emax in test [5] stood at 167%. For the same compound, the 50% effective concentration (EC50) in test [6] worked out at 184 nM.

As to `C[C@H](C(=O)NC1Cc2ccccc2CN(CC(N)=O)C1=O)N1Cc2cc(O)ccc2CC(N)C1=O` (some centres undefined), the IC50 in test [8] came to 3.64 nM; in test [2], 20.8 nM.

Regarding `Cc1cc(O)cc(C)c1C[C@H](N)C(=O)N[C@H](C)C(=O)N[C@@H]1C(=O)N(CC(N)=O)Cc2ccccc2[C@@H]1C`, the Ratio Ki in test [3] stood at 68. In addition, the Ki in test [4] turned out to be 1.7 nM; in test [7], 0.025 nM. For the same compound, the Emax in test [5] is 191%. Moreover, in test [6], the EC50 worked out at 36 nM.

As to `Cc1cc(O)cc(C)c1C[C@H](N)C(=O)N[C@H](C)C(=O)N[C@H]1Cc2ccccc2CN(CC(N)=O)C1=O`, the Ratio Ki in test [3] came out at 51. For the same compound, the Ki in test [4] was 2.4 nM; in test [7], 0.047 nM. Besides, the Emax in test [5] worked out at 161%. For the same compound, the EC50 in test [6] is 18 nM.

On to `Cc1cc(O)cc(C)c1C[C@H](N)C(=O)N[C@H](C)C(=O)N[C@H]1C(=O)N(CC(N)=O)Cc2ccccc2[C@@H]1C`, for which the Ratio Ki in test [3] amounted to 960. Further, the Ki in test [4] amounted to 24 nM; in test [7] it was 0.025 nM. In addition, the Emax in test [5] stood at 149%. For the same compound, the EC50 in test [6] came to 9.3 nM.

The values above are taken from ChEMBL document CHEMBL1833812, “Synthesis, biological evaluation, and automated docking of constrained analogues of the opioid peptide H-Dmt-D-Ala-Phe-Gly-NH₂ using the 4- or 5-methyl substituted 4-amino-1,2,4,5-tetrahydro-2-benzazepin-3-one scaffold” (J Med Chem, 2011).
